bCat KO growth = beta-catenin-lacking colon tumor cell growth suppression | viability, % at 10 µM | HCT116 beta-catenin knockout viability, CellTiter-Glo, 60 h; stronger effect = lower value | actives 1.5% (n = 140,000) | AID 818;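 active = viability at or under a set limit, the compound median less 4 SD, cut at about 6% in these data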;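 also: 0% = Hyamine 1622 control at 20 µM and 100% = untreated cell control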
HCT116 PTEN-null = suppresses growth of cells with PTEN deletion | viability, % at 10 µM | AID 827 | actives 1.2% (n = 140,000) | HCT116 PTEN-null viability, CellTiter-Glo, 60 h; stronger effect = lower value;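 active = viability at or below a set limit, 4 SD under the median of all tested compounds, cut at about 3.7% in these data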;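 also: PTEN knockout HCT116 line with beta catenin targeted HCT116 as companion control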
Lmaj promast = inhibitors of Leishmania major promastigote growth. Leishmania major promastigotes, resazurin fluorescence viability. actives 9% (n = 200,000). AID 1063. inhibition, % at 10 µM; in the data active = inhibition above about 50%;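 also: promastigotes grown with compound for 44 hours at 28 °C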
TNAP act hi DEA = activators of human TNAP at high phosphate acceptor concentration; AID 1136; 200,000 tested, under 10 active; activation factor at 20 µM; purified TNAP, CDP-star luminescence, 1 M DEA, 30 min; stronger effect = higher value; 0 = EDTA background, 1 = DMSO-only activity;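 active = activation factor at least 2 at 20 µM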
Target sequence (P05186 whole entry, looked up): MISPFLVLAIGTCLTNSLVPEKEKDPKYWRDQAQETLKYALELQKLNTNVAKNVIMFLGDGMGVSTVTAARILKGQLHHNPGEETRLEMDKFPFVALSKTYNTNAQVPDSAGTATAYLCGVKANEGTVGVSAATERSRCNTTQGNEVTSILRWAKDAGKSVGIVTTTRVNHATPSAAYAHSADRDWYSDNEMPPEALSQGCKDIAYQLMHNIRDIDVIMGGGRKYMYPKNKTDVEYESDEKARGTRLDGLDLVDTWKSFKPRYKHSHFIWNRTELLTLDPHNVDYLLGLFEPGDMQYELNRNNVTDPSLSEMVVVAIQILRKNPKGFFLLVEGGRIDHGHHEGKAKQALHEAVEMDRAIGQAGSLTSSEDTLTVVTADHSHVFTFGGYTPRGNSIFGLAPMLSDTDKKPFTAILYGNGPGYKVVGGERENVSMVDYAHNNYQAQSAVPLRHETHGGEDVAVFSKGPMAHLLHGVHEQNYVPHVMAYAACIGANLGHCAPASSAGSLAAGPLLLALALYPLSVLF
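Assay system: human TNAP; Input: enzyme diluted 1/800 final; Reagent: CDP-star luminogenic substrate at 100 µM final; Timing: 30 min, room temperature; Signal: luminescence; Evaluation: TNAP activation factor scaled between EDTA and DMSO control wells.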
TNAP inh noacc = TNAP (human) inhibition, acceptor-free conditions. P05186. purified TNAP, CDP-star luminescence, 30 min. inhibition, % at 20 µM. actives 0.26% (n = 200,000);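 active = tissue-nonspecific alkaline phosphatase inhibition above about 50% at 20 µM in the single-dose screen, limit read from the data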;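 also: 0% = DMSO negative control and 100% = EDTA positive control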
TNAP inh hiacc = inhibitors of human TNAP at high phosphate acceptor concentration | purified TNAP, CDP-star luminescence, 1 M DEA | AID 1135 | actives 0.03% (n = 200,000) | inhibition, % at 20 µM;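 active = over 50% inhibition of tissue-nonspecific alkaline phosphatase at 20 µM in the single-dose screen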;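 also: plate controls were DMSO wells for no effect and EDTA-quenched wells as full inhibition for full effect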
The depositor's hits bear a star; / = no result shown. In the library only some 9.6% were active in any assay of this set; here they are far more common.

SMILES | bCat KO growth | HCT116 PTEN-null | Lmaj promast | TNAP act hi DEA | TNAP inh noacc | TNAP inh hiacc
Cc1ccc(C(=O)Nn2c(N)c(S(=O)(=O)c3ccc(C)cc3)c3nc4ccccc4nc32)cc1 | 70 | 65 | -4 | 1 | -5 | -4
C/C(=N\Nc1nc(-c2ccccc2)cs1)c1cccs1 | 94 | 87 | 79* | 0.9 | -14 | 12
CC1CCc2c(sc(NC(=O)COC(=O)c3ccc(O)cc3)c2C#N)C1 (stereo not given) | / | / | -5 | 1 | -5 | -1
COc1cc(C(=O)NNC(=O)c2ccc(NC(=O)C(C)(C)C)cc2)cc(OC)c1OC | / | / | 14 | 1 | -12 | -2
CC(=O)N1CCc2cc(S(=O)(=O)NC(CC(C)C)C(=O)N3CCc4ccccc4C3)ccc21 (stereo not given) | 90 | 83 | 73* | 1 | -11 | 0
CCOc1ccc2ncc(S(=O)(=O)c3ccccc3)c(N3CCC4(CC3)OCCO4)c2c1 | 68 | 66 | 86* | 1 | 3 | 1
N#CCCN(Cc1ccccc1)C(=S)Nc1ccccc1 | 96 | 104 | 52* | 1 | -4 | -4
CCOc1ccc(Br)cc1S(=O)(=O)Nc1cccc(S(=O)(=O)N(C)c2ccccc2)c1 | 89 | 83 | 32 | 1 | -13 | 2
COc1cccc(OC)c1OCCCCN1CCC(Cc2ccccc2)CC1 | / | / | 89* | 1.1 | -10 | -7
CCN(CC)C(=O)C(=O)c1cn(CCOc2ccccc2)c2ccccc12 | / | / | 13 | 1.1 | -6 | -6
CC(=O)Nc1ccc(C(C#N)c2ccccc2)cc1 (stereo not given) | / | / | -5 | 1 | -6 | -2
COc1ccc(N2CCN(CCCNS(=O)(=O)c3ccc4c(c3)oc(=O)n4C)CC2)cc1 | 81 | 84 | -8 | 1.1 | -9 | -5
Cc1nn(-c2ccccc2)c(N)c1-c1ccccc1 | / | / | -7 | 1 | -16 | -4
COc1ccc(OC)c(-c2csc(NC(=O)CSc3ccc(Br)cc3)n2)c1 | 87 | 80 | 53* | 1 | -16 | -2
O=C(CCN1CCOCC1)NNC(=S)NC(=O)c1ccccc1 | / | / | -9 | 1.1 | -134 | -6
COc1ccc(Cc2noc(CN3CCC(c4ccncc4)CC3)n2)cc1OC | / | / | 12 | 1.1 | -7 | -5
O=C(NNC1=NCCC1)C1CC1 | / | / | 0 | 1 | -7 | -1
COc1ccc(CC(=O)Nc2ccc(C(=O)Nc3ccccc3C(=O)O)cc2)cc1OC | 98 | 107 | -6 | 1 | -1 | 1
Cc1ccn2cc(CSc3ccccc3)nc2c1 | 98 | 92 | 71* | 1 | -3 | 0
NC(=O)CSc1nnc(-c2ccncc2)n1-c1ccc(Cl)cc1 | 102 | 94 | -4 | 1 | -12 | -3
O=C(Nc1ccc(Cl)cc1)OCCn1nnnc1C(c1ccccc1Cl)N1CCOCC1 (stereo not given) | 77 | 69 | 90* | 1.1 | -5 | -6
O=C(Nc1nc(-c2ccc3c(c2)OCCO3)cs1)c1ccc(S(=O)(=O)N2CCCCC2)cc1 | 16 | 22 | 86* | 1 | -10 | -4
Cc1nc2ccc(-c3nc4cc(N)ccc4o3)cc2[nH]1 | 88 | 85 | 53* | 1.1 | -20 | -5
Cc1ccc(CN=C(Nc2ccccc2)NC2CCCCC2)cc1 | / | / | 60* | 1.1 | -24 | -12
C/C(=N\NC(N)=S)C1C2C3CC4C5CC(C42)C1C53 (stereo not given) | / | / | 100* | 1 | 3 | 2
SMILES | bCat KO growth | HCT116 PTEN-null | Lmaj promast | TNAP act hi DEA | TNAP inh noacc | TNAP inh hiacc
O=C(Cc1cccs1)N(CC1CCCO1)C1(C(=O)NC2CCCC2)CCCCC1 (stereo not given) | / | / | 23 | 1 | -5 | 2
Cc1nc2c(-c3ccc(F)cc3)c(C)nn2c(C)c1CCC(=O)NC(C)CCc1ccco1 (stereo not given) | 92 | 94 | 100* | 1 | -5 | 0
OCCNCCCCCOc1ccc(F)cc1 | 91 | 93 | 97* | 1.1 | -14 | -7
O=C(O)CCC(=O)NCc1cn(-c2ccccc2)nc1-c1cccc(Br)c1 | 100 | 103 | 59* | 1 | -6 | 3
COc1ccc(-c2n(CC(=O)OC3CC(C)CCC3C(C)C)c3ccccc3[n+]2C)cc1 (stereo not given) | / | / | 101* | 1.1 | 0 | -6
OCc1ccnc2c(O)cccc12 | 3.2* | 2.9* | 100* | 1 | 3 | 1
Cc1nnc(N/N=C/c2cccc(OCc3ccc(Cl)c(Cl)c3)c2)n1N | 46 | 47 | 73* | 1 | -44 | -1
CC(C)NS(=O)(=O)c1ccc(CCC(=O)NCc2ccncc2)cc1 | / | / | 1 | 1.1 | -5 | -6
CC(C)(C)C1CCC(=NNc2nc3ccccc3[nH]2)CC1 (stereo not given) | / | / | 85* | 1 | -8 | 4
Cn1c(SCc2ccccn2)nnc1-c1ccccc1 | / | / | -7 | 1.1 | -6 | -7
CCC(=O)Nc1nnc(SCC(=O)NCCc2ccc(OC)c(OC)c2)s1 | / | / | 8 | 1.1 | -17 | -7
COc1ccc(CN(CCC(c2ccccc2)C2CCOC(C)(C)C2)C(C)=O)cc1 (stereo not given) | 65 | 67 | 83* | 1.1 | -5 | -6
CCCOc1ccc(OCCOCCNCc2ccccc2)cc1 | 72 | 92 | 98* | 1 | -7 | -1
CCCCOc1ncnc2c1[nH]c1ccccc12 | 25 | 43 | 57* | 1 | -9 | -2
CC(C)OP(=O)(OC(C)C)C(C)NC(=O)Cc1ccccc1 (stereo not given) | / | / | -7 | 1 | -15 | -4
Cc1cc(C)c(S(=O)(=O)N(C)c2ccccc2)c(C)c1 | / | / | 14 | 1 | -10 | -3
CCCN(CC(=O)Nc1ccc(F)c(F)c1F)CC(=O)Nc1c(Cl)cccc1Cl | 72 | 64 | 9 | 1.1 | -14 | -9
c1ccc(CSc2ccc(-c3ccccn3)nn2)nc1 | / | / | -13 | 1 | 54* | 0
C#CCNC(=O)C1=C[C@H](c2ccc(C(F)(F)F)cc2)[C@@H](CCCO)[C@H](OCC)O1 | / | / | 4 | 1 | -4 | 0
CCOc1cc(C=O)cc(Br)c1OCC(N)=O | / | / | 5 | 1 | -9 | -2
OC1(c2ccc(Br)cc2)CCNCC1 | 91 | 106 | 84* | 1 | -7 | -5
CCOC(=O)C1C(=O)NC(c2ccccc2)=NC1c1ccc(Cl)cc1 (stereo not given) | 89 | 105 | 8 | 1 | -8 | -5
